This is an account of results in ChEMBL document CHEMBL1134386, “Cardioselective K(ATP) channel blockers derived from a new series of m-anisamidoethylbenzenesulfonylthioureas” (J Med Chem, 2001).

Common to all, as to format: functional, cell-based
Experiment [1] deals with T1, Sulfonylurea receptor 1, Kir6.2 (Homo sapiens) (UniProt Q14654+Q09428). Kind of experiment: Antiarrhythmic effect in hSUR1/hKir6.2 (pancreatic KATP channel) transfected in CHO cells at a dose of 0.1 uM. The conditions noted are these: at 0.1 µM. Put shortly: (§1)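 CHO cells stably expressing SUR1/Kir6.2, seeded the day before and washed three times in PBS. Loaded with voltage dye DiBAC4(3), added as a 10 µM solution, with diazoxide, added as a 400 µM solution, both in PBS; 30 min at 37 °C. Compound added after 4 min of baseline. Fluorescence read with 488 nm excitation every 20 s for 20 min. Mean of at least four experiments.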

The target of experiment [2] is T1, Sulfonylurea receptor 1, Kir6.2 (Homo sapiens). Kind of experiment: Antiarrhythmic effect in hSUR1/hKir6.2 (pancreatic KATP channel) transfected in CHO cells at a dose of 1 uM. To be noted: at 1 µM. The method in brief:
as §1

Experiment [3] shares this target. Kind of experiment: Antiarrhythmic effect in hSUR1/hKir6.2 (pancreatic KATP channel) transfected in CHO cells at a dose of 10 uM. To be noted: at 10 µM. The method in brief:
as §1

The target is the same in experiment [4]. Kind of experiment: Antiarrhythmic effect in hSUR1/hKir6.2 (pancreatic KATP channel) transfected in CHO cells at 1 nM. Put shortly:
(§2)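 CHO cells stably expressing SUR1/Kir6.2, seeded the day before and washed three times with PBS. Loaded with DiBAC4(3) plus diazoxide in PBS for 30 min at 37 °C. Membrane-potential fluorescence read with 488 nm excitation; compound added at 4 min, then readings every 20 s for 20 min. Mean of at least four experiments.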

The target is the same in experiment [5]. Kind of experiment: Antiarrhythmic effect in hSUR1/hKir6.2 (pancreatic KATP channel) transfected in CHO cells at 3 nM. Put shortly:
as §2

For orientation: inhibition means the drop in the measured response relative to a control, in per cent. On to `CN/C(S)=N/S(=O)(=O)c1cc(CCNC(=O)c2cc(Cl)ccc2OC)c(OC)c(C)c1OC`, for which the inhibition in experiment [1] is -2%; in experiment [2], 6.7%; in experiment [3], 47.8%.
As to `CN/C(S)=N/S(=O)(=O)c1cccc(CCNC(=O)c2cc(Cl)ccc2OC)c1`, the inhibition in experiment [1] is -4.1%; in experiment [2] it was 1.9%; in experiment [3], 52.7%.
The like results for `CCCOc1ccc(CCNC(=O)c2cc(Cl)ccc2OC)cc1S(=O)(=O)/N=C(\S)NC` were, in that order, 4.2%, 63.6% and 103%.
For the compound `CNC(=O)NS(=O)(=O)c1cc(CCNC(=O)c2cc(Cl)ccc2OC)ccc1OC`, the figures for the inhibition in experiment [1], in experiment [2] and in experiment [3] were -2.8%, -1.3% and 43.9%, respectively.
The like results for `CCOc1ccc(CCNC(=O)c2cc(Cl)ccc2OC)cc1S(=O)(=O)/N=C(\S)NC` were, in that order, -2.7%, 16.3% and 75.4%.
On to `CN/C(S)=N/S(=O)(=O)c1cc(CCNC(=O)c2cc(Cl)ccc2OC)ccc1Br`, for which the inhibition in experiment [1] is 3.3%; in experiment [2], 2.2%; in experiment [3], 67.7%.
As for `CN/C(S)=N/S(=O)(=O)c1cc(CCNC(=O)c2cc(Cl)ccc2OC)ccc1F`, the inhibition in experiment [1] is -3.9%; in experiment [2], -1.3%; in experiment [3] it was 18.1%.
Turning to `COc1ccc(Cl)cc1C(=O)NCCc1ccc(OC)c(S(=O)(=O)/N=C(/N)S)c1`, the inhibition is 1.6% in experiment [1], 11.2% in experiment [2] and 64.7% in experiment [3].
The matching figures for `CNC(=O)NS(=O)(=O)c1ccc(CCNC(=O)c2cc(Cl)ccc2OC)cc1`: -0.7%, 62.8% and 86.3%.
`CN/C(S)=N/S(=O)(=O)c1cc(CCNC(=O)c2cc(Cl)ccc2OC)c(C)c(C)c1OC`: the figures for the inhibition in experiment [1], in experiment [2] and in experiment [3] were 0.8%, 6.1% and 64.9%, respectively.
The like results for `CNC(=O)NS(=O)(=O)c1cc(CCNC(=O)c2cc(Cl)ccc2OC)c(OC)cc1OC` were, in that order, -0.6%, 2.8% and 13.5%.
The matching figures for `CN/C(S)=N/S(=O)(=O)c1cc(CCNC(=O)c2cc(Cl)ccc2OC)ccc1-c1ccccc1`: 9.4%, 33% and 67.7%.
`COc1ccc(Cl)cc1C(=O)NCCc1ccc(OC)c(S(=O)(=O)NC(=O)NC2CCCCC2)c1`: the results for the inhibition in experiment [1], in experiment [2] and in experiment [3] were 65.5%, 92.8% and 81.7%, respectively.
On to `CN/C(S)=N/S(=O)(=O)c1cc(CCNC(=O)c2cc(Cl)ccc2OC)ccc1N1CCOCC1`, for which the inhibition was -1.6% in experiment [1], 26.7% in experiment [2] and 89.1% in experiment [3].
For the compound `CN/C(S)=N/S(=O)(=O)c1cc(CCNC(=O)c2cc(Cl)ccc2OC)ccc1C`, the inhibition in experiment [1] came out at 1.9%; in experiment [2] it was 21%; in experiment [3] it was 74.8%.
Turning to `CN/C(S)=N/S(=O)(=O)c1cc(CCNC(=O)c2cc(Cl)ccc2OC)ccc1[S+](C)[O-]` (stereo not given), the figures for the inhibition in experiment [1], in experiment [2] and in experiment [3] were 1.9%, 2.4% and 17.6%, respectively.
Consider `C#Cc1ccc(CCNC(=O)c2cc(Cl)ccc2OC)cc1S(=O)(=O)/N=C(\S)NC`, for which the inhibition in experiment [1] is 3.3%; in experiment [2] it was 3.4%; in experiment [3], 27.6%.
For `CN/C(S)=N/S(=O)(=O)c1cc(CCNC(=O)c2cc(Cl)ccc2OC)ccc1C(C)C`, the values for the inhibition in experiment [1], in experiment [2] and in experiment [3] were 12%, 29.3% and 92.4%, respectively.
The matching figures for `CNC(=O)NS(=O)(=O)c1cc2c(cc1OC)OCCC2CNC(=O)c1cc(Cl)ccc1OC` (single isomer, unassigned; (+)): 2%, 1% and 0.3%.
With `CN/C(S)=N/S(=O)(=O)c1cc2c(cc1OC)OCCC2CNC(=O)c1cc(Cl)ccc1OC` (single isomer, unassigned; (-)), the inhibition in experiment [1] is 6.8%; in experiment [2], 63%; in experiment [3], 75.7%.
The like results for `CNC(=S)NS(=O)(=O)c1cc(CCNC(=O)c2cc(Cl)ccc2OC)ccc1OC` were, in that order, 5%, 24.3% and 83.8%.
Regarding `CN/C(S)=N/S(=O)(=O)c1cc(CCNC(=O)c2cc(Cl)ccc2OC)ccc1OCCOC`, the inhibition came to 12.5% in experiment [1], 26.2% in experiment [2] and 49.5% in experiment [3].
In the case of `CCCc1ccc(CCNC(=O)c2cc(Cl)ccc2OC)cc1S(=O)(=O)/N=C(\S)NC`, the inhibition in experiment [1] amounted to 2.3%; in experiment [2], 41.5%; in experiment [3], 97.1%.
The matching figures for `CN/C(S)=N/S(=O)(=O)c1cc(CCNC(=O)c2cc(Cl)ccc2OC)ccc1-c1ccccn1`: 6.6%, 24.4% and 91.4%.
The matching figures for `CN/C(S)=N/S(=O)(=O)c1cc(CCNC(=O)c2cc(Cl)ccc2OC)ccc1SC`: -2.1%, 15.2% and 81.4%.
The matching figures for `CN/C(S)=N/S(=O)(=O)c1cc(CCNC(=O)c2cc(Cl)ccc2OC)ccc1OC(C)C`: -4.7%, 27.4% and 81.1%.
On to `CNC(=O)NS(=O)(=O)c1cc2c(cc1OC)OCCC2CNC(=O)c1cc(Cl)ccc1OC` (single isomer, unassigned; (-)), for which the inhibition in experiment [1] is 2.5%; in experiment [2] it was 14.2%; in experiment [3] it was 105%.
On to `CCc1ccc(CCNC(=O)c2cc(Cl)ccc2OC)cc1S(=O)(=O)/N=C(\S)NC`, for which the inhibition was 1.3% in experiment [1], 20.5% in experiment [2] and 92.9% in experiment [3].
The like results for `CN/C(S)=N/S(=O)(=O)c1cc(CCNC(=O)c2cc(Cl)ccc2OC)ccc1-c1ccco1` were, in that order, -2.6%, 16% and 82.7%.
Consider `COc1ccc(Cl)cc1C(=O)NCCc1ccc(OC)c(S(=O)(=O)/N=C(\S)NC2CCCCC2)c1`, for which the inhibition was 20.5% in experiment [1], 87.6% in experiment [2] and 122% in experiment [3].
Consider `C=CCOc1ccc(CCNC(=O)c2cc(Cl)ccc2OC)cc1S(=O)(=O)/N=C(\S)NC`, for which the results for the inhibition in experiment [1], in experiment [2] and in experiment [3] were 1.7%, 31.8% and 94%, respectively.
The like results for `CN/C(S)=N/S(=O)(=O)c1cc(CCNC(=O)c2cc(Cl)ccc2OC)ccc1Cl` were, in that order, 2.3%, 2.8% and 40.1%.
The matching figures for `CN/C(S)=N/S(=O)(=O)c1cc(CCNC(=O)c2cc(Cl)ccc2OC)c(OC)cc1OC`: -1%, 0.7% and 30.5%.
The like results for `CN/C(S)=N/S(=O)(=O)c1cc(CCNC(=O)c2cc(Cl)ccc2OC)ccc1OCCOCCOC` were, in that order, 1%, 45.5% and 96.4%.
With `CN/C(S)=N/S(=O)(=O)c1cc(CCNC(=O)c2cc(Cl)ccc2OC)ccc1S(C)(=O)=O`, the inhibition in experiment [1] came to 1.8%; in experiment [2], 1.1%; in experiment [3] it was 16.4%.
The matching figures for `CN/C(S)=N/S(=O)(=O)c1cc(CCNC(=O)c2cc(Cl)ccc2OC)ccc1I`: 1.7%, 19.2% and 89.2%.
The like results for `CN/C(S)=N/S(=O)(=O)c1cc(CCNC(=O)c2cc(Cl)ccc2OC)ccc1OC(F)(F)F` were, in that order, 0.8%, 6% and 64.9%.
The like results for `CN/C(S)=N/S(=O)(=O)c1cc(CCNC(=O)c2cc(Cl)ccc2OC)cc(OC)c1OC` were, in that order, -3.8%, -2.12% and -2.34%.
As to `COc1ccc(Cl)cc1C(=O)NCCc1ccc(S(=O)(=O)NC(=O)NC2CCCCC2)cc1`, the inhibition in experiment [4] came to 24%; in experiment [5], 73.3%.
On to `CN/C(S)=N/S(=O)(=O)c1cc2c(cc1OC)OCCC2CNC(=O)c1cc(Cl)ccc1OC` (single isomer, unassigned; (+)), for which the inhibition was -3.9% in experiment [1], 3.6% in experiment [2] and 70.7% in experiment [3].
Take `CN/C(S)=N/S(=O)(=O)c1cc(CCNC(=O)c2cc(Cl)ccc2OC)ccc1-c1cccnc1`: the inhibition was found to be 4.4% in experiment [1], 10.2% in experiment [2] and 62.3% in experiment [3].
As for `COc1ccc(Cl)cc1C(=O)NCCc1ccc(OC)c(S(=O)(=O)NC(=O)N(C)C)c1`, the inhibition is -3.6% in experiment [1], -3.2% in experiment [2] and 25% in experiment [3].
